In the array DNA melting data of Ke et al. (doi:10.1101/2024.01.08.574731):

Experiments:
[1] = folding enthalpy; higher = less favourable; fluorescence melt of hairpins on a sequencing array, two-state fit; settings: sodium 0.088 M
Summary of the method: (§1)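 In 50 mM Na-HEPES pH 8.0 containing 25 mM NaCl, hairpins from the library on a sequenced MiSeq flow cell were imaged for Cy3 fluorescence at 2.5 °C steps up to 60 °C, with Cy3 and quencher oligos annealed. After normalisation to pre-quench Cy3 and to control constructs, two-state fits with bootstrapping gave melting temperature and folding enthalpy. Four replicates were combined by inverse-variance weighting, and fitted temperatures were shifted up by 9.35 °C to match UV melts.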

[2] = melting temperature; fluorescence melt of hairpins on a sequencing array, two-state fit, raised by 9.35 °C to match UV melts; settings: sodium 0.088 M
Summary of the method: as §1

Row | Sequence | folding enthalpy [1] [kcal/mol] | Tm [2] [°C]
1 | GCGTTTGACGC ((((...)))) | -18.3 | 57.1
2 | GCGTTTGGAAACAGATGC ((.(.((....)).).)) | -17.6 | 30.1
3 | GCGTTTGGAAACGAATGC ((.((.(....).)).)) | -25.5 | 36
4 | GCGTTTTCACGC ((((....)))) | -24.6 | 54.2
5 | GCGTTTTTACGC ((((....)))) | -26.9 | 55.2
6 | GCTAAACGAAAGTTCAGC (((.(((....))).))) | -28.7 | 41.4
7 | GCTAAAGGAAACCTTAGC (((((.(....).))))) | -25.8 | 37.1
8 | GCTAAAGGAAACTTTAGC (((((((....))))))) | -37.4 | 53.7
9 | GCTAACGAAAGTTAGC ((((((....)))))) | -35.1 | 66.8
10 | GCTAACGAAAGTTCTAGC ((((((....)))..))) | -11.4 | 28.8
11 | GCTAACGAAAGTTTAAGC ((((((....)))..))) | -19 | 35.5
12 | GCTAACGAAAGTTTAGC ((((((....))).))) | -24.2 | 46.9
13 | GCTAACGGAAACATTAGC (((((.(....).))))) | -23.1 | 32.9
14 | GCTAAGCGAAAGCATGGC ((.(.((....)).).)) | -20.1 | 39.7
15 | GCTAAGCGAAAGCCTCGC ((.(.((....)).).)) | -10.7 | 29
16 | GCTAAGCGAAAGCCTTGC ((.(.((....)).).)) | -13.1 | 34.6
17 | GCTAAGCGAAAGCGAAGC (((..((....))..))) | -26.7 | 63
18 | GCTAAGCGAAAGCGGAGC (((..((....))..))) | -20.3 | 57.2
19 | GCTAAGCGAAAGCGTGGC ((.(.((....)).).)) | -16.1 | 57.1
20 | GCTAAGCGAAAGCTCGGC ((..(((....)))..)) | -19.7 | 39.7
21 | GCTAAGCGAAAGCTCTGC ((..(((....)))..)) | -15.8 | 31.4
22 | GCTAAGCGAAAGCTGCGC ((..(((....)))..)) | -21.1 | 58.3
23 | GCTAAGCGAAAGCTGGGC ((..(((....)))..)) | -17.7 | 52.9

Row | Sequence | folding enthalpy [1] [kcal/mol] | Tm [2] [°C]
24 | GCTAAGGGAAACCTTGGC ((.((((....)))).)) | -29.4 | 47.6
25 | GCTAAGGGAAACTTTAGC (((((.(....).))))) | -21.1 | 37.9
26 | GCTACAACGAAAGTTAGC (((..(((....)))))) | -18.6 | 33.4
27 | GCTACACCGAAAGGTAGC (((..(((....)))))) | -22.7 | 47.1
28 | GCTACAGAAATGTAGC ((((((....)))))) | -33.1 | 55.4
29 | GCTACAGCGAAAGCTAGC (((..(((....)))))) | -16.3 | 44.5
30 | GCTACAGGAAACTGCAGC (((.(((....))).))) | -28.3 | 44.5
31 | GCTACCACGAAAGTGAGC (((..(((....)))))) | -15.3 | 33.3
32 | GCTACCGGAAACGACAGC (((..((....))..))) | -15.8 | 27.5
33 | GCTACCTCGAAAGAGAGC (((..(((....)))))) | -16.3 | 30.1
34 | GCTACGCGAAAGCAGAGC (((..((....))..))) | -18.7 | 48.4
35 | GCTACGCGAAAGCCCAGC (((..((....))..))) | -6.89 | 33.3
36 | GCTACGCGAAAGCCTGGC ((.(.((....)).).)) | -13.4 | 34.4
37 | GCTACGCGAAAGCGAGGC ((..(((....)))..)) | -15.1 | 53.3
38 | GCTACGCGAAAGCGATGC ((..(((....)))..)) | -18.3 | 50
39 | GCTACGCGAAAGCGCGGC ((..(((....)))..)) | -16.1 | 51
40 | GCTACGCGAAAGCGCTGC ((..(((....)))..)) | -15.2 | 43.5
41 | GCTACGGGAAACCACAGC (((..((....))..))) | -21.4 | 36
42 | GCTACTGGAAACAGTGGC ((.((((....)))).)) | -38.3 | 51.7
43 | GCTAGACCGAAAGGTAGC (((..(((....)))))) | -19.2 | 44.1
44 | GCTAGACGAAAGTCCAGC (((.(((....))).))) | -24.9 | 47.6
45 | GCTAGAGGAAACCCTAGC (((((.(....).))))) | -31.2 | 41.4
46 | GCTAGCCGAAAGGCGAGC (((.(((....))).))) | -30.9 | 67.2

Row | Sequence | folding enthalpy [1] [kcal/mol] | Tm [2] [°C]
47 | GCTAGCGAAAGCTAGAGC ((((((....)))..))) | -13.2 | 55
48 | GCTAGCGAAAGCTCAGC ((((((....))).))) | -19.6 | 48.9
49 | GCTAGCGAAAGCTTAGC ((((((....))).))) | -22.1 | 52.5
50 | GCTAGCGGAAACGCTGGC ((.((((....)))).)) | -33.3 | 60.3
51 | GCTAGGCGAAAGCCAGC (((.(((....)))))) | -21.7 | 62.9
52 | GCTAGGCGAAAGCCATGC ((..(((....)))..)) | -17.7 | 53.5
53 | GCTAGGCGAAAGCGGAGC (((..((....))..))) | -20.1 | 42.4
54 | GCTAGGCGAAAGCTGAGC (((..((....))..))) | -18.2 | 53.6
55 | GCTAGGGGAAACCTTGGC ((.(.((....)).).)) | -23.8 | 34.4
56 | GCTAGGGGAAACTCTAGC (((((.(....).))))) | -34.8 | 47.7
57 | GCTAGTGGAAACACTAAC (.(((((....))))).) | -15.2 | 32.5
58 | GCTAGTGGAAACACTAGC (((((((....))))))) | -47.7 | 61.9
59 | GCTAGTGGAAACACTGGC ((.((((....)))).)) | -32.2 | 51.7
60 | GCTAGTGGAAACGCTAGC (((((.(....).))))) | -40.4 | 52.3
61 | GCTAGTGGAAACGTTAGC ((((..(....)..)))) | -20.1 | 36.4
62 | GCTATCCCGAAAGGGAGC (((..(((....)))))) | -11.7 | 38.9
63 | GCTATCCGAAAGGAGAGC (((.(((....))).))) | -38.9 | 58.6
64 | GCTATCGAAAGATATAGC ((((((....)))..))) | -25.1 | 36.1
65 | GCTATCGAAAGATCTAGC ((((((....)))..))) | -11.8 | 26.1
66 | GCTATCGAAAGATGCAGC ((((((....)))..))) | -18.3 | 35.8
67 | GCTATCGAAAGATGTAGC ((((((....)))..))) | -28.9 | 36.9
68 | GCTATCGAAAGATTAGC ((((((....))).))) | -26.1 | 42.7
69 | GCTATCGGAAACGACAGC (((.(((....))).))) | -30.9 | 43.8

Row | Sequence | folding enthalpy [1] [kcal/mol] | Tm [2] [°C]
70 | GCTATCGGAAACGGTAGC ((((.((....)).)))) | -38 | 51.8
71 | GCTATGAAAATAGC (((((....))))) | -23.4 | 47.9
72 | GCTATGACGAAAGTCAGC (((..(((....)))))) | -13.2 | 42
73 | GCTATGCGAAAGCACGGC ((..(((....)))..)) | -17.7 | 41.4
74 | GCTATGCGAAAGCAGAGC (((.(((....))).))) | -49 | 60.6
75 | GCTATGCGAAAGCCCAGC (((..((....))..))) | -11.6 | 29
76 | GCTATGCGAAAGCCGAGC (((..((....))..))) | -19 | 39.4
77 | GCTATGCGAAAGCGAAGC (((..((....))..))) | -16.4 | 44.2
78 | GCTATGCGAAAGCTAAGC (((..((....))..))) | -17.2 | 47.6
79 | GCTATGCGAAAGCTTTGC ((.(.((....)).).)) | -18.2 | 43.4
80 | GCTATGGGAAACCATAGC (((((((....))))))) | -40.7 | 61.4
81 | GCTATTCCGAAAGGAAGC (((..(((....)))))) | -14.7 | 32.9
82 | GCTCACGAAAGTGGAAGC ((((((....)))..))) | -20.9 | 45.4
83 | GCTCACGAAAGTGGCAGC ((((((....)))..))) | -14.7 | 44.6
84 | GCTCACGAAAGTGTTAGC ((((((....)))..))) | -21.6 | 40.8
85 | GCTCACGGAAACATGAGC (((((.(....).))))) | -34.6 | 44.9
86 | GCTCAGCGAAAGCAAAGC (((..((....))..))) | -13.6 | 38.4
87 | GCTCAGCGAAAGCAGGGC ((.(.((....)).).)) | -19 | 51.9
88 | GCTCAGCGAAAGCCAAGC (((..((....))..))) | -16.4 | 41
89 | GCTCAGCGAAAGCCCAGC (((..((....))..))) | -12.1 | 37.2
90 | GCTCAGCGAAAGCCGTGC ((.(.((....)).).)) | -12.3 | 42.4
91 | GCTCAGCGAAAGCCTAGC (((..((....))..))) | -19.7 | 36.1
